This is an account of results in ChEMBL document CHEMBL2163208, “Diphenylpyridylethanamine (DPPE) derivatives as cholesteryl ester transfer protein (CETP) inhibitors” (J Med Chem, 2012).

The target in data set [1] is T1, Cholesteryl ester transfer protein (Homo sapiens, UniProt P11597).
T1 sequence (P11597 whole entry): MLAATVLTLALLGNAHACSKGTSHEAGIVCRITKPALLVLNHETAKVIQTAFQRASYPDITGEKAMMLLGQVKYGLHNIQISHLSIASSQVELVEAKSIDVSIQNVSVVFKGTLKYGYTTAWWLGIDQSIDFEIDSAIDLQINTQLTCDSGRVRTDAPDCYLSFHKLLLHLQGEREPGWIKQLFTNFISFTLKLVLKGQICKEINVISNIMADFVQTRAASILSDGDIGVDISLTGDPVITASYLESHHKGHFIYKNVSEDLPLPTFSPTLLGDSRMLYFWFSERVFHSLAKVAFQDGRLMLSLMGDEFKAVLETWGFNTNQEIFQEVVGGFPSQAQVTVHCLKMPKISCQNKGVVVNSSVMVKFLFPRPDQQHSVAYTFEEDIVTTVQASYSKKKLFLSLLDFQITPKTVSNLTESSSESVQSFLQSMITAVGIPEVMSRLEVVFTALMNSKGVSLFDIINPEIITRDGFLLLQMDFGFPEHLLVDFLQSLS
The data set is described as follows: Inhibition of human recombinant CETP-mediated [3H]cholesteryl ester transfer from HDL to biotinylated LDL by scintillation proximity assay. (In general: In a scintillation proximity assay essentially only radioactivity close to the scintillant gives light.)

Data set [2] deals with T1, Cholesteryl ester transfer protein. The data set is described as follows: Inhibition of CETP-mediated [3H]cholesteryl ester transfer activity in human plasma after 2.5 hrs by scintillation counter.
Data set [3] concerns Mus musculus. Nature of the data set: Residual CETP-mediated [3H]cholesteryl ester transfer from HDL to LDL in human CETP expressed transgenic mouse coexpressing apoB-100 at 30 mg/kg, po measured at 4 hrs relative to predose condition.
Data set [4] is described as follows: Metabolic stability in mouse liver microsomes assessed as compound remaining at 3 uM after 10 mins. The following applies: read-out: Stability. Type of data set: ADME, Microsome. Summed up: (§1)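 Mouse liver microsomes (1 mg/mL protein) incubated with compound at 3 μM for 10 min; remaining compound quantified by UV absorbance, expressed as % remaining or rate per mg protein.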
Background: Microsomes from liver hold many membrane-bound enzymes, among them those of drug oxidation.

The nature of data set [5]: Cmax in telemeterized rat up to 60 mg/kg, po. Format: ADME, organism-based. More on the design: dose 60 mg/kg, route oral. To be noted: in vivo.
The nature of data set [6]: Half life in telemeterized rat up to 60 mg/kg, po. Format: ADME, organism-based. More on the design: dose 60 mg/kg, route oral. The following applies: in vivo.
Data set [7] in a line: Drug metabolism in mouse liver microsomes assessed as per mg of protein at 3 uM after 10 mins. Format: ADME, Microsome. An outline of the steps:
as §1

The subject of data set [8] is Rattus norvegicus. Nature of the data set: Toxicity in telemeterized rat assessed as change in heart rate up to 60 mg/kg, po. Format: organism-based. More on the design: dose 60 mg/kg, route oral. The following applies: in vivo.
For data set [9], the species on record is Mus musculus. Nature of the data set: Inhibition of [3H]cholesteryl ester transfer from HDL to LDL in human CETP expressed transgenic mouse plasma coexpressing apoB-100.
Data set [10] can be described thus: AUC (0 to 8 hrs) in transgenic mouse expressing human CETP and apoB-100 at 30 mg/kg, po. Type of data set: ADME, organism-based. Set-up: time < 8 hr, dose 30 mg/kg, route oral. The following applies: plasma.
Data set [11] deals with Mus musculus. The data set is described as follows: Residual CETP-mediated [3H]cholesteryl ester transfer from HDL to LDL in human CETP expressed transgenic mouse coexpressing apoB-100 at 30 mg/kg, po measured at 8 hrs relative to predose condition.
The test system of data set [12] is Rattus norvegicus. Nature of the data set: Toxicity in telemeterized rat assessed as change in mean arterial blood pressure up to 60 mg/kg, po. Format: organism-based. Set-up: dose 60 mg/kg, route oral. To be noted: in vivo.
Data set [13] is described as follows: Plasma concentration in moderately fat-fed golden Syrian hamster at 30 mg/kg, po qd administered for 3 days measured at 2 hrs post last dose. Type of data set: ADME, organism-based, Mesocricetus auratus. Set-up: dose 30 mg/kg, route oral. Summed up: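 Moderately fat-fed male Golden Syrian hamsters dosed 30 mg/kg po once daily; plasma exposure sampled 2 h after dosing on day 3.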

The test system of data set [14] is Mus musculus. The data set is described as follows: [3H]cholesteryl ester transfer activity from HDL to LDL in human CETP expressed transgenic mouse plasma coexpressing apoB-100 at 30 mg/kg, po measured at 2 hrs relative to predose condition.
The next data set concerns Syrian golden hamster. The data set is described as follows: Inhibition of CETP in moderately fat-fed golden Syrian hamster assessed as increase in HDL-cholesterol level at 30 mg/kg, po qd administered for 3 days measured at 2 hrs post last dose relative to predose condition. Format: functional, Mesocricetus auratus. Set-up: scale not given: the % may be the effect or the level left. Summed up:
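Male Golden Syrian hamsters, 12 weeks old, fed moderate-fat diet (2.5% coconut oil, 0.25% cholesterol) for 2 weeks. Predose retro-orbital bleed; 30 mg/kg po q.d. for 3 days in ethanol/Cremophor/water 1:1:8. Blood 2 h postdose on day 3; HDL-C measured by automated lipid analyzer versus predose; percent increase as mean ± SEM, N = 6.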

A word on the IC50: it is the concentration that gives 50% inhibition. Take `O=C(NC1CCCC1)N[C@@](Cc1ccccc1)(c1cc(F)cc(C(F)(F)F)c1)c1ccc(F)cn1`: the IC50 in [1] is 0.026 µM; in data set [2] it was 7.6 µM.

As for `O=C(NC1CCCC1)N[C@@](Cc1ccccc1F)(c1cc(F)cc(C(F)(F)F)c1)c1ccc(Cl)cn1`, the IC50 in data set [1] is 0.016 µM; in data set [2], 6.4 µM.

In the case of `O=C(NC1CCCC1)N[C@@](Cc1ccc(F)cc1)(c1cc(F)cc(C(F)(F)F)c1)c1ccc(Cl)cn1`, the IC50 in data set [1] was found to be 0.087 µM; in data set [2], 10 µM.

Turning to `N#Cc1ccc([C@@](Cc2ccccc2)(NC(=O)NC2CCCC2)c2cc(F)cc(C(F)(F)F)c2)nc1`, the IC50 in [1] was 0.036 µM; in data set [2] it was 12 µM.

As for `O=C(NC(Cc1ccccc1)(c1cccc(C(F)(F)F)c1)c1ccccn1)c1cccc(C(F)(F)F)c1` (stereo not given), the IC50 in data set [1] is 12 µM.

For `O=C(NC1CCCC1)N[C@@](Cc1ccccn1)(c1cc(F)cc(C(F)(F)F)c1)c1ccc(Cl)cn1`, the IC50 in data set [1] was 27 µM.

In the case of `Cc1ccc(C[C@](NC(=O)NC2CCCC2)(c2cc(F)cc(C(F)(F)F)c2)c2ccc(Cl)cn2)cc1`, the IC50 was found to be 0.023 µM in data set [1] and 3.4 µM in [2].

As for `CC(C)(C)CC(=O)OC(Cc1ccccc1)(c1cccc(C(F)(F)F)c1)c1ccccn1` (racemic), the IC50 in [1] came out at 6.9 µM; in [2], 56 µM.

Consider `CC(C)(C)CC(=O)O[C@](Cc1ccccc1)(c1cccc(C(F)(F)F)c1)c1ccccn1`, for which the values for the IC50 in [1] and in data set [2] were 44 µM and greater than 97 µM, respectively.

Take `O=C(NC(Cc1ccccc1)(c1cccc(C(F)(F)F)c1)c1ccccn1)c1ccc(F)cc1` (stereo not given): the IC50 in data set [1] came out at 8.9 µM.

Turning to `O=C(NC1CCCC1)NC(Cc1ccccc1)(c1cccc(C(F)(F)F)c1)c1ccc(F)cn1` (racemic), the values for the IC50 in data set [1] and in data set [2] were 0.24 µM and 6.9 µM, respectively.

`Cc1csc(C[C@](NC(=O)NC2CCCC2)(c2cc(F)cc(C(F)(F)F)c2)c2ccc(Cl)cn2)n1`: the values for the IC50 in [1] and in [2] were 1.1 µM and 24 µM, respectively.

In the case of `O=C(NC1CCCC1)NC(Cc1ccccc1)(c1cccc(C(F)(F)F)c1)c1ccc(Cl)cn1` (racemic), the half-maximal inhibitory concentration (IC50) in data set [1] was determined as 0.31 µM; in data set [2] it was 16 µM.

The Cmax is the maximum level reached in the sampled fluid or tissue. Usually half-life stands for how long it takes for the measured level to halve. For orientation: AUC(0-t) means the area under the concentration-time curve up to a stated or last time point. Consider `O=C(N[C@@](Cc1ccccc1)(c1cc(F)cc(OC(F)(F)C(F)F)c1)c1ccc(Cl)cn1)c1ccc(F)c(C(F)(F)F)c1`, for which the CETP activity in vivo at 30 mg/kg is 48% with Mus musculus [3] and 40% with Mus musculus [11]. Moreover, the IC50 in [1] was 0.036 µM; in the data set listed under Mus musculus [9], 9 µM; in [2] it was 3.6 µM. Besides, the remaining at 10 min, 3 µM in data set [4] was found to be 100%. The peak level in data set [5] (Cmax) was 25 µM. The compound further showed a half-life in [6] of 14 h. For the same compound, the Drug metabolism in [7] stood at 0.0025 nmol/min/mg. Moreover, the Activity result with Rattus norvegicus [8] is reported as “Non-toxic”; in the data set on Rattus norvegicus [12] it was “Non-toxic”; in the data set with Syrian golden hamster, 40%. Also, the AUC(0-t) at 8 h in [10] is 93 µM·h. In data set [13], this compound yielded a concentration at 2 h of 21 µM. The compound further had an activity in vivo at 30 mg/kg with Mus musculus [14] of 55%.

In the case of `COC(=O)C[C@](NC(=O)NC1CCCC1)(c1cc(F)cc(C(F)(F)F)c1)c1ccc(Cl)cn1`, the half-inhibitory concentration (IC50) in data set [1] is 2.4 µM.

In the case of `CC(C)(C)CC(=O)OC(Cc1ccccc1)(c1cccc(OC(F)(F)C(F)F)c1)c1ccccn1` (racemic), the IC50 was determined as 1.1 µM in [1] and 28 µM in [2].

In the case of `O=C(NC1CCCC1)NC(Cc1ccccc1)(c1ccc(Cl)nc1)c1cc(F)cc(C(F)(F)F)c1` (racemic), the IC50 in [1] was 0.031 µM; in [2], 12 µM.

As for `CC(C)(C)CC(=O)OC(Cc1ccccc1)(c1cccc(C(F)(F)F)c1)c1ccc(Cl)cn1` (racemic), the IC50 in data set [1] was determined as 1.3 µM; in data set [2] it was 9.4 µM.

As to `O=C(NC1CCCC1)N[C@@](Cc1ccccc1)(c1cc(F)cc(OC(F)(F)C(F)F)c1)c1ccc(Cl)cn1`, the CETP activity in vivo at 30 mg/kg with Mus musculus [3] worked out at 58%; in the data set with Mus musculus [11], 65%. In [4], the remaining at 10 min, 3 µM is 10%. Besides, the Drug metabolism in [7] turned out to be 0.27 nmol/min/mg. In addition, in the data set listed under Mus musculus [9], half-maximal inhibition (IC50) was put at 0.94 µM. The compound further showed an AUC(0-t) at 8 h in data set [10] of 9.7 µM·h. This compound also showed an activity in vivo at 30 mg/kg in the data set with Mus musculus [14] of 48%.

For the compound `O=C(NC(Cc1ccccc1)(c1cccc(C(F)(F)F)c1)c1ccccn1)c1ccccc1` (stereo not given), the IC50 in data set [1] was greater than 96 µM.

`O=C(NC(Cc1ccccc1)(c1cccc(C(F)(F)F)c1)c1ccccn1)c1ccc(F)c(C(F)(F)F)c1` (stereo not given): the IC50 in data set [1] worked out at 2.9 µM; in data set [2] it was 15 µM. In addition, the remaining at 10 min, 3 µM in [4] came out at 68%.

With `C=CC[C@](NC(=O)NC1CCCC1)(c1cc(F)cc(C(F)(F)F)c1)c1ccc(Cl)cn1`, the figures for the IC50 in [1] and in data set [2] were 0.085 µM and 7.1 µM, respectively.

Turning to `COc1ccc([C@@](Cc2ccccc2)(NC(=O)NC2CCCC2)c2cc(F)cc(C(F)(F)F)c2)cn1`, the IC50 in data set [1] was 0.015 µM; in [2], 3.4 µM.

Regarding `CCOC(=O)N1c2ccc(C(F)(F)F)cc2[C@@H](N(Cc2cc(C(F)(F)F)cc(C(F)(F)F)c2)C(=O)OC)C[C@H]1CC` [TORCETRAPIB], the CETP activity in vivo at 30 mg/kg with Mus musculus [3] was 31%; in the data set on Mus musculus [11], 25%. Moreover, the IC50 in the data set listed under Mus musculus [9] was 0.16 µM. In [10], this compound registered an AUC(0-t) at 8 h of 65 µM·h. Further, the activity in vivo at 30 mg/kg in the data set with Mus musculus [14] was determined as 31%.

As for `O=C(NC1CCCC1)N[C@@](Cc1ncn[nH]1)(c1cc(F)cc(C(F)(F)F)c1)c1ccc(Cl)cn1`, the IC50 in data set [1] was greater than 96 µM.

Consider `CC(C)(C)NC(=O)NC(Cc1ccccc1)(c1cccc(C(F)(F)F)c1)c1ccccn1` (stereo not given), for which the IC50 in data set [1] is 3.8 µM; in data set [2], 83 µM.

As for `CC(C)(C)CC(=O)O[C@@](Cc1ccccc1)(c1cccc(C(F)(F)F)c1)c1ccccn1`, the values for the IC50 in [1] and in [2] were 6.7 µM and 26 µM, respectively.

As for `O=C(NC1CCCC1)NC(Cc1ccccc1)(c1cccc(OC(F)(F)C(F)F)c1)c1ccc(Cl)cn1` (racemic), the figures for the IC50 in [1] and in [2] were 0.025 µM and 0.84 µM, respectively.

As to `O=C(NC1CCCC1)NC(Cc1ccccc1)(c1cccc(C(F)(F)F)c1)c1ccccn1` (stereo not given), the IC50 in [1] was 0.7 µM; in data set [2] it was 25 µM. Also, the remaining at 10 min, 3 µM in [4] was found to be 2%.

As for `O=C(NC1CCCC1)NC(Cc1ccccc1)(c1cccc(OC(F)(F)F)c1)c1ccc(Cl)cn1` (racemic), the IC50 is 0.031 µM in data set [1] and 2.7 µM in [2].

For `CC(C)(C)CC(=O)NC(Cc1ccccc1)(c1cccc(C(F)(F)F)c1)c1ccccn1` (stereo not given), in [1], the IC50 was found to be 27 µM.

As for `Cc1nc(C[C@](NC(=O)NC2CCCC2)(c2cc(F)cc(C(F)(F)F)c2)c2ccc(Cl)cn2)no1`, the IC50 in [1] came out at 1.07 µM; in data set [2], 34 µM.
